RAD54 inh: inhibitors of human RAD54 branch migration; Q92698; RAD54 Holliday junction branch migration, FAM/BHQ fluorescence; inhibition, % at 10.4 µM; 0.14% of 360,000 active;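 active = mean normalized replicate activity at least 40 and at least half of replicates scoring 40 or more; inconclusive = only one of the two criteria met; inactive = mean below 40 and under half of replicates reaching 40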;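 also: 0% = median of neutral control wells and 100% = median of positive control wells; inhibitors cause a drop in the FAM fluorescence signal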
PglD DTNB: blocks C. jejuni PglD acetyltransferase activity | purified PglD enzyme, DTNB colorimetric CoA detection | inhibition, % at 12.5 µM | 0.098% of 360,000 active | AID 602405; in the data active = inhibition above about 16%, passing the limit was not always enough; inconclusive = no clear call, values can overlap the other calls
Xi reactivation: X-chromosome reactivation activator; XiGFP mouse fibroblasts, % GFP-positive cells imaging, 3 d; cells co-treated with 5-aza-dC sensitizer; scaled so ellipticine positive control = 100%; activation, % at 7.58 µM; 0.055% of 360,000 active;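 active = mean normalized replicate activation at least 10% and every replicate at or above 10%; inconclusive = only one of the two criteria met; inactive = mean below 10% and not all replicates reach 10%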;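 also: 0% = median of on-plate neutral control wells and 100% = ellipticine 6 µM median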
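Assay system – SV40-immortalized XiGFP fibroblast cells, line 68-5-11 · Buffer or medium – DMEM supplemented with 5-aza-dC as sensitizing agent · Dosing – one concentration, pinned · Benchmarks – positive control ellipticine, 6 µM final · Times – 3 days compound exposure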
E-sel inducer: E-selectin induction on HUVECs; P16581; HUVEC E-selectin immunofluorescence imaging; normalized: neutral wells 0, TNF-alpha wells 100; activation, % at 7.58 µM; 0.37% of 260,000 active; AID 686992;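 active = mean E-selectin-positive cell signal at least 10% of the positive control, reached in at least 60% of replicates, without over 20% cell loss; inconclusive = no rule given, readout overlaps actives, possibly toxicity-flagged; inactive = the rest, including those meeting only one limit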
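System: HUVEC, human umbilical vein endothelial cells; quantity: 3,000 cells/well; buffer or medium: EGM-2 medium, gelatin-coated wells; dosing: single-point compound dose; detection: immunofluorescence imaging; evaluation: % PE-positive cells; benchmarks: TNF-alpha, DMSO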
rRNA inh HTS: inhibits bacterial ribosomal RNA function over humanized ribosomes; AID 720706; 1.6% of 350,000 active; E. coli WT GFP vs humanized-ribosome RFP mutants, fluorescence, 24 h; stronger effect = lower value; DMSO median 0, no signal -100; GFP signal change (wild-type ribosome), % (test concentration not listed);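 active = significant combined selectivity score with lowered wild-type GFP, culture density cut under 30%, mutant RFP and density less affected; inactive = any of these conditions unmet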
RAD52 inh: inhibitors of human RAD52 DNA annealing; 0.46% of 360,000 active; P43351; recombinant RAD52 DNA annealing, FRET fluorescence; AID 651710; inhibition, % at 18.7 µM;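 active = every replicate showing at least 50% inhibition; inconclusive = mean inhibition at least 50% but not in every replicate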
Target sequence (P43351 whole entry, looked up): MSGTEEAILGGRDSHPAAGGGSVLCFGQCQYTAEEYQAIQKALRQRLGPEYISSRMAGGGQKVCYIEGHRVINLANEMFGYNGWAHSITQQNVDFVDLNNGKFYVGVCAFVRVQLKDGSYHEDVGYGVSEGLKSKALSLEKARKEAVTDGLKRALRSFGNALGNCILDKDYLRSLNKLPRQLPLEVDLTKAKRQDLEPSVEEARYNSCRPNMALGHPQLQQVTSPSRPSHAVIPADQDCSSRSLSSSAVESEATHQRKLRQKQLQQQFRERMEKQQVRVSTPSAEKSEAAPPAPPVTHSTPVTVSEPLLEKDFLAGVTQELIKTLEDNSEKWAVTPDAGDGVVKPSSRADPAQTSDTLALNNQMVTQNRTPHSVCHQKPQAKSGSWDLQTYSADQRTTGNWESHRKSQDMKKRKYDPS
Active calls of the source: *; ? = inconclusive; nt = no result shown. Most compounds without a hit are left out; they make up all but 2% or so of the library.

SMILES	RAD54 inh	PglD DTNB	Xi reactivation	E-sel inducer	rRNA inh HTS	RAD52 inh
COc1ccc(-c2ccc(C3[C@H]4CNC[C@@H]3N4S(=O)(=O)c3cccc(Cl)c3)cc2)cc1 (stereo partly specified)	nt	nt	0	0	-56	34
CCC(CO)Oc1cc(NC(=O)c2ccc(OC)cc2)c2ncn(C(C)C)c2c1 (stereo unspecified)	-19	1	0	0	-20*	-2
C[C@H](CO)N1C[C@H](C)[C@H](CN(C)C(=O)CN(C)C)Oc2cc(C#C[C@@H](C)O)ccc2S1(=O)=O	4	0	-1	0	-1	-8
COc1ccc(OC)c(-c2csc(NC(=O)CN3C(=O)NC4(CCCC4)C3=O)n2)c1	nt	nt	1	-2	-25*	-11
Cc1ccc(NC(=O)Nc2ccc3c(c2)N(C)C(=O)CS3)cc1C	-4	-2	0	nt	-13*	-113
CCOC(=O)Cc1n[nH]c(=O)c2ccccc12	-1	-4	0	nt	21	-26
CN(C=O)c1ccc(CSc2ccccc2)cc1	0	6	3	0	-29*	-8
COCC(=O)Nc1ccc2c(c1)C(=O)N(C)[C@H]1CC[C@@H](CC(=O)NCCCN(C)C)O[C@@H]1CO2	-9	7	0	0	3	15
O=C1/C(=C/c2cccs2)SC(=S)N1CC(=O)N1CCCCC1CCO (stereo unspecified)	-2	-18	0	nt	-25*	-23
O=C(NNC(=O)c1cc(-c2ccc(Br)cc2)nc2ccccc12)c1csc(N2CCOCC2)n1	-6	-6	0	1	nt	-18
O=[N+]([O-])c1ccc2c(c1)C(N1CCN(CCO)CC1)Cc1ccc(F)cc1S2 (stereo unspecified)	10	0	0	0	-2	3
CN(C)CC(=O)Nc1ccc2c(c1)[C@H]1C[C@H](CC(=O)NC3CCCC3)O[C@@H](CO)[C@H]1O2	-7	1	0	-1	2	0
CCOc1ccc(CCN2C(=S)N([C@@H](Cc3ccc(O)cc3)CN3CCCC3CN3C(=S)NC[C@@H]3Cc3ccc(O)cc3)C[C@@H]2CC(C)C)cc1 (stereo partly specified)	3	1	2	nt	nt	-46
CCC(=O)NC(c1ccccc1)c1c(O)ccc2ccccc12 (stereo unspecified)	-8	-3	0	0	-32*	-8
Nc1nonc1C(=Nc1ccccc1)NO	-8	-4	nt	nt	nt	nt
Cc1ccc(SCc2cn3c(C)csc3n2)cc1	-7	1	nt	nt	-51*	-7
C[C@H]1CN([C@@H](C)CO)C(=O)c2cc(C#Cc3ccccn3)cnc2O[C@@H]1CN(C)C(=O)c1ccccn1	6	0	0	0	-1	-38
CCCC(=O)N1CCN(c2ccc(NC(=S)NC(=O)c3cccc(C)c3)cc2)CC1	0	-4	0	nt	-20*	-31
Nc1ccc(CC(N)c2csc(Nc3cc(Oc4ccccc4)ncn3)n2)cc1 (stereo unspecified)	-2	0	0	0	-2	-27
CCCNC(=O)N1CC2(C1)CN(C(=O)Nc1ccc(F)cc1)[C@H](CO)c1[nH]c3cc(OC)ccc3c12	nt	nt	0	0	0	-6
Cc1cc(Cl)nc(-n2nc(C)cc2C)n1	-15	3	0	1	-32*	-15
CC1Sc2ccc(C(=O)Nc3ncccc3O)cc2NC1=O (stereo unspecified)	-9	2	0	nt	4	-15
Oc1ccc(Br)cc1CNc1ccccn1	nt	nt	0	nt	-16*	2
CO[C@H]1CN(C)C(=O)c2ccc(NC(=O)Nc3ccc(Cl)c(Cl)c3)cc2OC[C@H](C)NC[C@@H]1C	-3	1	0	0	-60	51*

Screening results deposited in PubChem BioAssay by Broad Institute.
